Screens (PubChem)
In the library only some 5.8% were active in any assay of this set; here they are far more common.
Tcruzi prolif: blocks T. cruzi growth in NIH3T3 culture. 77,000 tested, 5.9% active. T. cruzi beta-gal in NIH3T3, GalScreen luminescence, 90 h. AID 624255. inhibition, % at 8.34 µM;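 active = mean inhibition above about 93%, with at least 55% of replicates each passing it, limit read from the data, passing the limit was not always enough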
GASC1 inh: blocks human GASC-1 (KDM4C) demethylase activity. Q9H3R0. 96,000 tested, 0.15% active. inhibition, % at 12.5 µM. GST-KDM4C 2-372, H3K9me3 peptide, LANCE TR-FRET;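 active = mean replicate inhibition above about 25%, with at least 55% of replicates also reaching it, limit read from the data, passing the limit was not always enough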
Target sequence (Q9H3R0 2-372 limits assumed): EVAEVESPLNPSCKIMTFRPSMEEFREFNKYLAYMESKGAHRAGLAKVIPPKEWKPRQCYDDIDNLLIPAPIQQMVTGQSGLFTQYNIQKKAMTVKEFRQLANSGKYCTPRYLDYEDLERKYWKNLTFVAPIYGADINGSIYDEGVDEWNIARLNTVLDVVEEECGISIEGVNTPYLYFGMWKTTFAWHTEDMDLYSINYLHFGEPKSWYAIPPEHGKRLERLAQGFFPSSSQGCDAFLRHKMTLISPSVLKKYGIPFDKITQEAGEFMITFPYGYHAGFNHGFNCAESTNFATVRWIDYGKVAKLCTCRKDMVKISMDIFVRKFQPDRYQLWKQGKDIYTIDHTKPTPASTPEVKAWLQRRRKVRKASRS
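Test system: N-terminal GST-fused human GASC-1 (KDM4C) fragment, residues 2-372; quantity: GASC-1 enzyme at 10 nM final in reaction; dosing: single dose; schedule: 30 min demethylation and 1 h detection at room temperature; signal: LANCE TR-FRET, excitation 340 nm, emissions 618 and 671 nm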
Pf Dd2 inh: P. falciparum Dd2 growth inhibition | AID 1159554 | SYBR Green, 72 h; stronger effect = lower value | activity change, % at 10 µM | 94,000 tested, 2.3% active; in the data active = activity change below about -80%
IDH1 R132H inh: blocks human IDH1 R132H reductase activity | 70,000 tested, 0.18% active | diaphorase/resazurin fluorescence, 60 min | inhibition, % at 10 µM; in the data active = inhibition above about 34%
Numbers stand for hits; - = inactive; ? = inconclusive; . = no result shown.

SMILES	Tcruzi prolif	GASC1 inh	Pf Dd2 inh	IDH1 R132H inh
C[C@@H]1CCCCO[C@H](CN(C)S(=O)(=O)c2ccc(F)cc2)[C@H](C)CN([C@@H](C)CO)C(=O)c2cc(NS(=O)(=O)c3ccc(Cl)cc3)ccc2O1	-	-	-	.
CCS(=O)(=O)N1CCC2(CC1)CN(S(=O)(=O)c1ccccc1)[C@@H](CO)c1c2c2ccc(OC)cc2n1C	.	-	-84.2	.
CCC(=O)N[C@@H]1C=C[C@H](CC(=O)NCC2CCCCC2)O[C@@H]1CO	-	-	-	-
CO[C@H]1CN(C)C(=O)c2ccc(NS(=O)(=O)CC(F)(F)F)cc2OC[C@H](C)N(C)C[C@@H]1C	.	-	-86.8	.
Cc1ccc(S(=O)(=O)N(C)C[C@@H]2OCc3ccccc3-c3c(n(C)c4ccccc34)C(=O)N([C@@H](C)CO)C[C@H]2C)cc1	-	-	-81	.
Cn1c2c(c(=O)n(C)c1=O)CN(CC1CC1)CN2	.	.	.	-
Cc1ccc(S(=O)(=O)Nc2ccc3c(c2)C(=O)N([C@H](C)CO)C[C@@H](C)[C@H](CN(C)C(=O)Nc2ccc4c(c2)OCO4)OCCCC[C@H](C)O3)cc1	.	-	-	-
C[C@@H]1CCCCO[C@@H](CN(C)C(=O)Nc2cccc3ccccc23)[C@H](C)CN([C@H](C)CO)C(=O)c2cc(NC(=O)Nc3ccc(C(F)(F)F)cc3)ccc2O1	109	-	-	.
COc1ccc(NC(=O)N(C)C[C@H]2OCc3cnnn3CCCC(=O)N([C@H](C)CO)C[C@H]2C)c(OC)c1	-	-	-	54
COc1cccc(S(=O)(=O)N2CCC3(CC2)CN[C@@H](CO)c2[nH]c4cc(OC)ccc4c23)c1	.	-	-92	.
COc1cccc(C#Cc2ccc3c(c2)O[C@@H](CN(C)C(=O)c2ccccn2)[C@H](C)CN([C@@H](C)CO)S3(=O)=O)c1	?	-	-84	-
C[C@@H]1CN([C@@H](C)CO)C(=O)c2cc(N(C)C)ccc2O[C@@H]1CN(C)S(=O)(=O)c1ccccc1	-	-	-	-
C[C@@H]1CCCCO[C@H](CN(C)C(=O)Nc2cccc3ccccc23)[C@@H](C)CN([C@@H](C)CO)C(=O)c2cc(NC(=O)Nc3ccc(C(F)(F)F)cc3)ccc2O1	-	-	-81	-
OC[C@H]1[C@@H](c2ccc(C#Cc3ccccc3)cc2)[C@H]2CN(CC3CCOCC3)CCCCN21	-	-	-	.
Cc1cccc(-c2ccc([C@@H]3[C@@H](CO)N4CCCCN(C(=O)c5ccncc5)C[C@H]34)cc2)c1	-	-	-	.
COc1cccc(NC(=O)N(C)C[C@H]2Oc3cc(C#Cc4ccccc4)ccc3S(=O)(=O)N([C@@H](C)CO)C[C@H]2C)c1	120	-	?	-
C[C@@H]1CN([C@@H](C)CO)C(=O)c2c(c3ccccc3n2C)-c2ccccc2CO[C@H]1CN(C)S(=O)(=O)c1ccc(F)cc1	-	-	-	.
COCC(=O)N1[C@H](C#N)[C@@H](c2ccccc2)[C@@H]1CO	-	-	-	.
COc1ccc2c3c(n(C)c2c1)[C@@H](CO)N(Cc1ccc(Cl)cc1)CC31CCN(CC2CC2)CC1	.	-	-91	.
CC(=O)N(C)C[C@H]1Oc2ncc(C#CCC3CCCC3)cc2C(=O)N([C@@H](C)CO)C[C@H]1C	-	-	-	-
C[C@@H]1CN([C@@H](C)CO)C(=O)c2cc(NC(=O)Nc3cccc4ccccc34)ccc2O[C@@H](C)CCCCO[C@@H]1CN(C)S(=O)(=O)c1cccs1	-	-	-90	-
CCC(=O)N1CC2(C1)CN(S(=O)(=O)c1ccccc1)[C@@H](CO)c1[nH]c3cc(OC)ccc3c12	.	-	-93	.
COc1ccc2c3c([nH]c2c1)[C@H](CO)N(S(=O)(=O)c1cn(C)cn1)CC31CCN(CC2CCCCC2)CC1	.	-	-85	.
COc1ccc2c3c(n(C)c2c1)[C@H](CO)N(Cc1ccc(Cl)cc1)CC31CCN(CC2CC2)CC1	.	-	-88	.
COCC(=O)N1CC2(C1)CN(Cc1ccccc1F)[C@H](CO)c1[nH]c3cc(OC)ccc3c12	.	-	-88	.
SMILES	Tcruzi prolif	GASC1 inh	Pf Dd2 inh	IDH1 R132H inh
C/C=C/c1ccc2c(c1)O[C@@H](CN(C)Cc1ccc(C(=O)O)cc1)[C@H](C)CN([C@@H](C)CO)S2(=O)=O	.	-	-	-
O=C(CCCCC(=O)N/N=C/c1cc(O)ccc1O)NO	.	.	.	88
C[C@H]1CCCCO[C@H](CN(C)CC2CC2)[C@@H](C)CN([C@@H](C)CO)C(=O)c2cc(NC(=O)Nc3ccc4c(c3)OCO4)ccc2O1	-	-	-90	.
C[C@@H]1CN([C@H](C)CO)C(=O)c2cc(NC(=O)NC3CCCCC3)ccc2O[C@@H]1CN(C)C(=O)Nc1cccc2ccccc12	-	-	-	-
O=C(C[C@@H]1C[C@H]2c3cc(NC(=O)CC4CC4)ccc3O[C@H]2[C@@H](CO)O1)NCc1cccnc1	-	-	-	-
CS(=O)(=O)N1CC(=O)N2[C@H](C1)[C@@H](c1ccc(Br)cc1)[C@@H]2CO	.	-	-	.
COc1ccccc1NC(=O)N[C@@H]1CC[C@@H](CCNS(=O)(=O)c2ccccc2)O[C@@H]1CO	-	-	-	-
COc1ccc2c3c(n(C)c2c1)[C@H](CO)NCC31CCN(Cc2ccc(Cl)cc2)CC1	.	-	-91	.
COc1ccc(S(=O)(=O)N(C)C[C@H]2OCCCC[C@@H](C)Oc3ccc(NS(C)(=O)=O)cc3C(=O)N([C@@H](C)CO)C[C@H]2C)cc1	-	-	-	-
C[C@H](CO)N1C[C@H](C)[C@H](CN(C)Cc2ccc(C(F)(F)F)cc2)OCc2ccccc2-c2ccccc2C1=O	.	-	-84	.
CCCC#Cc1cnc2c(c1)C(=O)N([C@H](C)CO)C[C@H](C)[C@@H](CN(C)C(=O)Nc1cccc(F)c1)O2	.	-	-	.
COc1ccc(CN(C)C[C@@H]2OCCCC[C@@H](C)Oc3ccc(NC(=O)NC(C)C)cc3C(=O)N([C@H](C)CO)C[C@H]2C)cc1	-	?	-	68
CN(C)C(=O)c1cccc(-c2ccc3c(c2)[C@@H]2[C@@H](CCN2C(=O)C2CC2)[C@H](CO)N3)c1	-	-	-	.
O=C(c1cnccn1)N1CC(=O)N2[C@H](CO)[C@@H](c3ccc(C#CC4CCCC4)cc3)[C@H]2C1	.	-	-	.
C[C@@H]1CN([C@H](C)CO)S(=O)(=O)c2ccc(C#C[C@@H](C)O)cc2O[C@H]1CN(C)C(=O)Nc1ccccc1	-	.	-92	.
O=C(NCCc1ccccc1)[C@H]1[C@H](CO)[C@H]2Cn3c(cccc3=O)[C@H]2N1Cc1ccncc1	-	-	-	.
